Test results reported in PMC2909360 (Molecular microbiology, 2010).
Like-named read-outs stand apart in the source and are kept apart here.

T1: purified human cathepsin H (Homo sapiens, UniProt P09668)
T1 sequence (P09668 98-335): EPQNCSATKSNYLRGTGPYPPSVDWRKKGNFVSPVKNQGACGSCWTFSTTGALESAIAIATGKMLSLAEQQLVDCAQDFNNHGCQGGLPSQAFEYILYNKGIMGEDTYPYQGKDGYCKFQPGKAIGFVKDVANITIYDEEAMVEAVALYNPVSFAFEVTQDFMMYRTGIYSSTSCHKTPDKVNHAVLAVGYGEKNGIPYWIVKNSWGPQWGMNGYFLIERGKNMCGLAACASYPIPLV

B1: sialoL2: salivary cystatin (cysteine protease inhibitor) from the tick Ixodes scapularis, recombinant from E. coli (protein)
chain: MELALRGGYRERSNQDDPEYLELAHYATSTWSAQQPGKTHFDTVVEVLKVETQTVAGTNYRLTLKVAESTCELTSTYNKDTCQANANAAQRTCTTVIYRNLQGEKSISSFECAAA
B2: sialoL: salivary cystatin (cysteine protease inhibitor) from the tick Ixodes scapularis, recombinant from E. coli (protein)
chain: TGVFGGYSERANHQANPEFLNLAHYATSTWSAQQPGKTHFDTVAEVVKVETQVVAGTNYRLTLKVAESTCELTSTYNKDTCLPKADAAHRTCTTVVFENLQGDKSVSPFECEAA

Key:
[1] = target: T1, purified human cathepsin H; assay: Inhibition of cathepsin H, fluorogenic substrate assay; assay type: biochemical
[2] = target: purified bovine cathepsin B (Bos taurus, UniProt P07688); assay: Inhibition of cathepsin B, fluorogenic substrate assay; assay type: biochemical
Summary of the method: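 Pre-incubated 10 min at room temperature with increasing inhibitor concentrations, then Z-Leu-Arg-AMC added (0.25 mM final) at 30°C. Linear hydrolysis rate read for 20 min (ex 365/em 450 nm). Triplicates, mean ± SEM. IC50 from activity loss.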

| Molecule | inhibition of cathepsin H (in words) ([1]; listed as sialostatin L2) | inhibition of cathepsin B (in words) [2] | inhibition of cathepsin H (in words) [1] |
| --- | --- | --- | --- |
| B1 | no detectable inhibition | no inhibition |  |
| B2 |  | no inhibition | no inhibition |
